The record followed here is ChEMBL document CHEMBL1143620, “Discovery of diphenyloxazole and Ndelta-Z-ornithine derivatives as highly potent and selective human prostaglandin EP(4) receptor antagonists” (J Med Chem, 2005).

In one series the target is Prostacyclin receptor (Homo sapiens, UniProt P43119). Briefly: Inhibition of [3H]iloprost binding to human prostanoid IP receptor.
For series [1], the target named is Prostaglandin E2 receptor EP4 subtype (Homo sapiens, UniProt P35408). In words: Inhibition of [3H]PGE-2 binding to human prostanoid EP4 receptor.
Sequence of Prostaglandin E2 receptor EP4 subtype (Homo sapiens, UniProt P35408) (P35408 whole entry): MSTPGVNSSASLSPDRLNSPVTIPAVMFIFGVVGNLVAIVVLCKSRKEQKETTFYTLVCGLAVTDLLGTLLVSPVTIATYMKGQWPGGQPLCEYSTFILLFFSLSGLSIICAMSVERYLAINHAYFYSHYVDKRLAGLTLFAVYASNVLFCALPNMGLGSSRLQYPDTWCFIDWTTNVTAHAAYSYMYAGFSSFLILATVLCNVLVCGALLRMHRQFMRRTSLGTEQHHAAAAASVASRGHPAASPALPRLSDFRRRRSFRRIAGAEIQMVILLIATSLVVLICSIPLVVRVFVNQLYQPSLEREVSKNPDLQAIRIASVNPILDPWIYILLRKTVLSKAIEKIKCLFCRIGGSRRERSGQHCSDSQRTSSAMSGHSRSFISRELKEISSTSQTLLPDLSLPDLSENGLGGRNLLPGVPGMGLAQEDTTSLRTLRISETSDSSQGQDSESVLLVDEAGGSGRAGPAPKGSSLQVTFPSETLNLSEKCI
In series [2] the target is Prostaglandin F2-alpha receptor (Homo sapiens, UniProt P43088). Briefly: Inhibition of [3H]PGF-2 binding to human prostanoid FP receptor.
Sequence of Prostaglandin F2-alpha receptor (P43088 whole entry): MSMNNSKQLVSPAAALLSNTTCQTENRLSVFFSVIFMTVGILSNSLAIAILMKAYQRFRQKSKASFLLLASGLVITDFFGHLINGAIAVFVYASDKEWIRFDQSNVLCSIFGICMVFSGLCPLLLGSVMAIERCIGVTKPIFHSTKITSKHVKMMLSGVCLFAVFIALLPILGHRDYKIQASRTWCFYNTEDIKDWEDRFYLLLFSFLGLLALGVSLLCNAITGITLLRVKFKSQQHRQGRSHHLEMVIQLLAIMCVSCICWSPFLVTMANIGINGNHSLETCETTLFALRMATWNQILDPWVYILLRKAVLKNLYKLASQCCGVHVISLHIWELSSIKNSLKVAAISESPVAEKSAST
Series [3] has as its target T1, Prostaglandin D2 receptor (Homo sapiens, UniProt Q13258).
T1 sequence (Q13258 whole entry): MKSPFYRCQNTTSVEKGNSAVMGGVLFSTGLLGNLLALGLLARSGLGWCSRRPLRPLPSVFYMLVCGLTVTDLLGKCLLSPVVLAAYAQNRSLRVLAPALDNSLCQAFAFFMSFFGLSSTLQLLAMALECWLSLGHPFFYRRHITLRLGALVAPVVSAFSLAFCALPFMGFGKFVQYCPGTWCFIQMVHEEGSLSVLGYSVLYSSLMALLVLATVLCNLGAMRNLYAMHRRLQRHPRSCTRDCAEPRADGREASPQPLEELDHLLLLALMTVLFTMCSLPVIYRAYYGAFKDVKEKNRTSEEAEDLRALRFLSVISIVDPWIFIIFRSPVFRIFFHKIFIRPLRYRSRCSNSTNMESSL
In words: Inhibition of [3H]PGD-2 binding to human prostanoid DP receptor.

In series [4] the target is T2, Prostaglandin E2 receptor EP1 subtype (Homo sapiens, UniProt P34995).
T2 sequence (P34995 whole entry): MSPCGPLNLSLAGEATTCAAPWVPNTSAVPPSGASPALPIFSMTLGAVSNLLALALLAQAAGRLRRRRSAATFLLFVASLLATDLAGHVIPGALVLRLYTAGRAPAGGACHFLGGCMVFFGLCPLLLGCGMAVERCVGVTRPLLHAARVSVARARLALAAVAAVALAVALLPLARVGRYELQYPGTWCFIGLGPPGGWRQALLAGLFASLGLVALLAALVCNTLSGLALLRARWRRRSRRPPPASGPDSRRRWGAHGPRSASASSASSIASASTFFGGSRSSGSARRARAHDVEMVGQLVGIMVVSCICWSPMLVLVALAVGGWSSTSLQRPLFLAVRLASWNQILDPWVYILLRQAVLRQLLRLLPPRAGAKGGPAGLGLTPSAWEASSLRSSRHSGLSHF
Briefly: Inhibition of [3H]-PGE-2 binding to human prostanoid EP1 receptor.

For a further series, the target named is T3, Thromboxane A2 receptor (Homo sapiens, UniProt P21731).
T3 sequence (P21731 whole entry): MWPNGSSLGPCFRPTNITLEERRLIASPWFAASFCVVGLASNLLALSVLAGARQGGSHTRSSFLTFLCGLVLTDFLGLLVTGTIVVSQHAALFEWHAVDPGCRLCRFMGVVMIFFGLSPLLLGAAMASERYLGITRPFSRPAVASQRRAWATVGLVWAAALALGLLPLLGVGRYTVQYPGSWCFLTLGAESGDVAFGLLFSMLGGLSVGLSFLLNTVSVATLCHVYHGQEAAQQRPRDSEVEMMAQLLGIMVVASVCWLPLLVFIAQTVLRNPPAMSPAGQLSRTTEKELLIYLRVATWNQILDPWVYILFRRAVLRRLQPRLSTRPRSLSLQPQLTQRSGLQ
Briefly: Inhibition of [3H]SQ-29,548 binding to human prostanoid TP receptor.

Series [5] addresses Prostaglandin E2 receptor EP2 subtype (Homo sapiens, UniProt P43116). Briefly: Inhibition of [3H]PGE-2 binding to human prostanoid EP2 receptor.
In series [6] the target is T4, Prostaglandin E2 receptor EP3 subtype (Homo sapiens, UniProt P43115).
T4 sequence (P43115 whole entry): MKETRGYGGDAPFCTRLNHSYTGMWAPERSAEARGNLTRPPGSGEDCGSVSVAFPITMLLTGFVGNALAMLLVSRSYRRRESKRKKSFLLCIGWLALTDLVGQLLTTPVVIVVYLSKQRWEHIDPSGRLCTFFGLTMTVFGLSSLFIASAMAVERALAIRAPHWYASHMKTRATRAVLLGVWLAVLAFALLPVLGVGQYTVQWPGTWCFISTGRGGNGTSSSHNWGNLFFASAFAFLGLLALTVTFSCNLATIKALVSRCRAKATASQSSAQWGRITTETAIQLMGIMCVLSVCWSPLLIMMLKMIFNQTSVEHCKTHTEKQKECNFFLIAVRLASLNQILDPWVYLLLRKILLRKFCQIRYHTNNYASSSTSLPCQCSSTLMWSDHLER
In words: Inhibition of [3H]PGE-2 binding to human prostanoid EP3 receptor.

Series [7] deals with Prostaglandin E2 receptor EP4 subtype (Rattus norvegicus, UniProt P43114). In words: Inhibition of rat prostanoid EP4 receptor.
Sequence of Prostaglandin E2 receptor EP4 subtype (Rattus norvegicus, UniProt P43114) (P43114 whole entry): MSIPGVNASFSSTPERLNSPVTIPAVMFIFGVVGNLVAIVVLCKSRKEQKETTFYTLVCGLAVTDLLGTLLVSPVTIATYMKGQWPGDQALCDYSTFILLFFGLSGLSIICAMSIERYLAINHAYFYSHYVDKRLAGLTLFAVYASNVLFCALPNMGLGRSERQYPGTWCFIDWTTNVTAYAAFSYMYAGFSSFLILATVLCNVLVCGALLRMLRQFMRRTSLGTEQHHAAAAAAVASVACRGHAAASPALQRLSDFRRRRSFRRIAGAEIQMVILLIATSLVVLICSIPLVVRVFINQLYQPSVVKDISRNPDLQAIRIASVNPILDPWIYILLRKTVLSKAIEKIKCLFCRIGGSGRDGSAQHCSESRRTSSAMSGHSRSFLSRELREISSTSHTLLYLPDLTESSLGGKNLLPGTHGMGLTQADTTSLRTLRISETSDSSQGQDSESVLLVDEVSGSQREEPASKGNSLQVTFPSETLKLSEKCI
A short description of series [8]: Half life in dog after iv administration (n=2-3). Particulars: in vivo. Type of series: ADME, organism-based, Canis lupus familiaris.
A short description of series [9]: Maximal plasma concentration in rats after 10 mg/kg oral dose n=3. Further details: dose 10 mg/kg, route oral. Particulars: rat. Type of series: ADME, organism-based.
Series [10] is described as follows: Clearance in dog after iv administration (n=2-3). Format: ADME, organism-based, Canis lupus familiaris. Particulars: in vivo.
Series [11] in a line: Clearance in rat after iv administration (n=2-3). Format: ADME, organism-based. Particulars: in vivo.
Series [12] is described as follows: Maximal plasma concentration in dogs after 3.2 mg/kg oral dose, n=3. Format: ADME, organism-based, Canis lupus familiaris. Further details: dose 3.2 mg/kg, route oral. Particulars: dog. Summed up: (§1)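 Single oral doses, n = 3 animals per dose. Peak plasma level reported in ng/mL, with oral bioavailability given as F (%). Values are mean ± SE.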
The nature of series [13]: Bioavailability in dog at 3.2 mg/kg after po administration (n=3). Format: ADME, organism-based, Canis lupus familiaris. Particulars: in vivo. The gist of the method:
as §1

A short description of series [14]: Half life in rat after iv administration (n=2-3). The conditions noted are these: in vivo. Type of series: ADME, organism-based.
A short description of series [15]: Bioavailability in rat (dose 10 mg/kg p.o.). Type of series: ADME, organism-based. The conditions noted are these: in vivo, po.
Series [16] is described as follows: Maximal plasma concentration in dogs after 0.1 mg/kg oral dose, n=3. Format: ADME, organism-based, Canis lupus familiaris. Also on record: dose 0.1 mg/kg, route oral. Particulars: dog. Summed up: as §1
The nature of series [17]: Bioavailability in dog at 0.10 mg/kg after po administration (n=3). The conditions noted are these: in vivo, 0.1 mg/kg. Format: ADME, organism-based, Canis lupus familiaris. Summed up:
as §1

Series [18] is described as follows: Bioavailability in rat at 0.32 mg/kg after po administration (n=3). The conditions noted are these: in vivo. Type of series: ADME, organism-based.
Series [19] can be described thus: Bioavailability in dog at 0.32 mg/kg after po administration (n=3). Format: ADME, organism-based, Canis lupus familiaris. The conditions noted are these: in vivo. The gist of the method: as §1
The nature of series [20]: Maximal plasma concentration in dogs after 0.32 mg/kg oral dose, n=3. Format: ADME, organism-based, Canis lupus familiaris. Further details: dose 0.32 mg/kg, route oral. Particulars: dog. Summed up: as §1

pKi: −log10 of the molar value. Bounds are passed on as bounds.

Sequence of Prostacyclin receptor (P43119 whole entry): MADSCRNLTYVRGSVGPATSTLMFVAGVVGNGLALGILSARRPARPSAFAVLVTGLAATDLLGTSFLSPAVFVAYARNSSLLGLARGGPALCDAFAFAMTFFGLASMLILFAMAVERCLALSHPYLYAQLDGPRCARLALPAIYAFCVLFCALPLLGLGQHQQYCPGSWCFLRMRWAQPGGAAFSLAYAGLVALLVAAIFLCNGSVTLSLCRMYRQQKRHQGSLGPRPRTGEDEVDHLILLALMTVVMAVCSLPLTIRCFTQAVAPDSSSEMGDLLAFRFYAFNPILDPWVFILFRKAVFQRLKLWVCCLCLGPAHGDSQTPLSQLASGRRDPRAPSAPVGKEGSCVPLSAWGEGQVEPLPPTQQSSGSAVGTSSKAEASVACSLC
Sequence of Prostaglandin E2 receptor EP2 subtype (P43116 whole entry): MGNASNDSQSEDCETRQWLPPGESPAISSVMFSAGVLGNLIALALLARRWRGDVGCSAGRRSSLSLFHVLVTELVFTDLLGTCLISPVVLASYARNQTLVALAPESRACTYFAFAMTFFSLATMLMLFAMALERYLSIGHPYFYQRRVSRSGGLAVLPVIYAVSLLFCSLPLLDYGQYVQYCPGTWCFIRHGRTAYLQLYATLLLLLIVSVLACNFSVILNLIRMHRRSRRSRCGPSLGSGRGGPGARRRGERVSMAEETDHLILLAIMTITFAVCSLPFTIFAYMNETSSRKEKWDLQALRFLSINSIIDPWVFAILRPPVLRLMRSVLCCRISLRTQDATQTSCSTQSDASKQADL

Broadly, the pKi is −log10 of the Ki, conventionally taken in molar units. Read a high pKi as a small Ki. As to `O=C(O)Cc1cccc(C[C@@H]2CCCC=C2c2nc(-c3ccccc3)c(-c3ccccc3)o2)c1`, the pKi on Prostacyclin receptor is 6.77; in [1] it was 7.30.
Consider `O=C(NOCc1ccccc1)c1cccc(C[C@@H]2CCCC=C2c2nc(-c3ccccc3)c(-c3ccccc3)o2)c1`, for which the pKi in [2] was below 6.00; in series [3], below 6.00; in [4], below 5.52; at Prostacyclin receptor, below 5.52; in [1], 9.17; on Thromboxane A2 receptor, below 6.00. The pKi in [5] and in series [6] was below 5.52 each time.
For the compound `O=C(O)CCCCCNC(=O)[C@H](CCCNC(=O)OCc1ccccc1)NC(=O)c1cc2ccccc2o1`, the pKi was below 5.00 in [2]; below 5.00 in [3]; 8.29 in series [7]; below 5.00 in series [4]; below 5.00 on Prostacyclin receptor; 9.04 in series [1]. The pKi (on Thromboxane A2 receptor; in [5]; in [6]) was below 5.00 throughout.
As for `CN(Cc1ccccc1)C(=O)[C@H](Cc1ccccc1)NC(=O)[C@H](CCCNC(=O)OCc1ccccc1)NC(=O)c1cc2ccccc2[nH]1`, the negative logarithm of the Ki (pKi) in series [1] is 7.10.
For the compound `O=C(O)CCCCCNC(=O)[C@@H](CCCCNC(=O)OCc1ccccc1)NC(=O)c1cc2ccccc2o1`, in series [1], the pKi is 6.62.
On the same count and under the same terms, then `O=C(O)CCCCCNC(=O)[C@H](CCCCNC(=O)OCc1ccccc1)NC(=O)c1cc2ccccc2o1`, with 8.08.
One may read the half-life as the time in which the quantity being followed falls by half. Read a low half-life as fast loss. The term Cmax denotes the maximum level reached in the sampled fluid or tissue. Broadly, the clearance is a measure of how efficiently the substance is removed, as volume per time. A high value points to a high capacity for elimination. The term bioavailability denotes the share of a dose that reaches the circulation, judged against a reference dose that is usually intravenous. A lower bioavailability goes with poor availability. Take `O=C(NS(=O)(=O)Cc1ccccc1)c1cccc(C[C@@H]2CCCC=C2c2nc(-c3ccccc3)c(-c3ccccc3)o2)c1`: the negative logarithm of the Ki (pKi) in series [2] was below 5.52; in series [3], below 5.52; in series [7], 9.13; in [4], below 5.52; on Prostacyclin receptor, below 5.52; in [1] it was 9.52. Also, the negative-log Ki (pKi) (at Thromboxane A2 receptor; in [5]; in series [6]) was below 5.52 each time. Further, the half-life in series [8] was 5.5 h; in [14], 4.4 h. For the same compound, the results for the highest concentration (Cmax) in series [9] and in [12] were 2100 ng/mL and 8200 ng/mL, respectively. The clearance in series [10] worked out at 0.52 mL/min/kg; in [11] it was 10.2 mL/min/kg. Besides, the bioavailability was 97% in [13] and 51% in [15].
In the case of `O=C(O)c1cccc(C[C@@H]2CCCC=C2c2nc(-c3ccccc3)c(-c3ccccc3)o2)c1`, the negative logarithm of the Ki (pKi) in series [2] was below 5.52; in series [3], below 5.52; in series [4] it was 5.60; at Prostacyclin receptor, 6.21; in series [1], 8.26; on Thromboxane A2 receptor it was below 5.52. The negative logarithm of the Ki (pKi) in series [5] and in series [6] was below 5.52 each time. Moreover, the half-life in series [8] is 5.5 h; in [14] it was 4 h. The Cmax was 9100 ng/mL in series [9] and 57.3 ng/mL in series [16]. Also, the clearance is 0.52 mL/min/kg in [10] and 11.2 mL/min/kg in series [11]. Besides, the bioavailability in series [17] was determined as 25%; in [15], 99%.
`O=C([O-])COc1cccc(C[C@@H]2CCCC=C2c2nc(-c3ccccc3)c(-c3ccccc3)o2)c1.[Na+]`: the results for the half-life in series [8] and in [14] were 3 h and 6.6 h, respectively. In series [10], the clearance is 1.59 mL/min/kg. For the same compound, the negative-log Ki (pKi) was 5.99 in series [1] and below 6.00 in series [6]. The Cl in [11] came to 17.7 mL/min/kg. Besides, the bioavailability came to 50% in series [18] and 72% in [19]. This compound also had a Cmax in series [20] of 592 ng/mL.
Take `O=C(NCCC[C@H](NC(=O)c1cc2ccccc2[nH]1)C(=O)N[C@@H](Cc1ccccc1)C(=O)O)OCc1ccccc1`: the pKi was below 6.00 in series [2]; below 6.00 in series [3]; below 6.00 in [4]; below 6.00 on Prostacyclin receptor; 7.37 in [1]; below 6.00 on Thromboxane A2 receptor. The pKi in series [5] and in series [6] was below 6.00 throughout.
